{"data": "Measurements of several laboratories", "note": "Each line is one published result; the experiments were not run side by side. pEC50: −log10 of the molar value."}
{"Compound": "CCCCNc1ccnc(Nc2cccc(-c3cccnc3)c2)n1", "tested on": "MV4-11", "test": "cell growth or viability, ATP luminescence", "conditions": "72 h", "measurement": "pEC50", "result": 6.47}
{"Compound": "Cn1cnc(-c2cc3nccc(Oc4ccc(NC(=S)NC(=O)Cc5ccccc5)cc4F)c3s2)c1", "tested on": "Staphylococcus aureus", "test": "microbial growth", "test system": "NCTC8325", "measurement": "MIC", "result": "> 30 µM"}
{"Compound": "c1ccc(-c2ccc(Nc3nccc(NC4CCCCC4)n3)cc2)nc1", "tested on": "MV4-11", "test": "cell growth or viability, ATP luminescence", "conditions": "72 h", "measurement": "pEC50", "result": 7.39}
{"Compound": "COC(C)(C)CCC[C@](C)(O)[C@H]1CC[C@]2(C)[C@@H]1[C@H](O)C[C@@H]1[C@@]3(C)CC[C@H](O)C(C)(C)[C@@H]3CC[C@]12C", "tested on": "BEAS-2B", "test": "cell growth or viability", "conditions": "25 µM, 24 h", "measurement": "inhibition", "result": "~50%"}
{"Compound": "CC(C)Nc1ccnc(Nc2cccc(-c3ncco3)c2)n1", "tested on": "MV4-11", "test": "cell growth or viability, ATP luminescence", "conditions": "72 h", "measurement": "pEC50", "result": 5.97}
{"Compound": "O=C(NOCC(O)CO)c1cc(Br)c(F)c(F)c1Nc1ccc(I)cc1F (stereo not shown)", "tested on": "Staphylococcus aureus", "test": "microbial growth", "test system": "NCTC8325", "measurement": "MIC", "result": "> 30 µM"}
{"Compound": "CC(C)c1nn(-c2nc3ccccc3s2)c2c1C(=O)c1ccccc1-2", "tested on": "Staphylococcus aureus", "test": "microbial growth, well diffusion", "test system": "NCIM5021", "conditions": "500 µg/mL", "measurement": "inhibition zone", "result": "10 mm"}
{"Compound": "CC(C)Nc1ccnc(Nc2cccc(-c3cnccn3)c2)n1", "tested on": "MV4-11", "test": "cell growth or viability, ATP luminescence", "conditions": "72 h", "measurement": "pEC50", "result": 8.30}
{"Compound": "COc1ccc2nc(-n3nc(C)c4c3-c3ccccc3C4=O)sc2c1", "tested on": "Staphylococcus aureus", "test": "microbial growth, well diffusion", "test system": "NCIM5021", "conditions": "500 µg/mL", "measurement": "inhibition zone", "result": "12 mm"}
{"Compound": "O=C1C=C(OCc2cn(-c3ccc(F)cc3)nn2)C(=O)c2ccccc21", "tested on": "Escherichia coli", "test": "microbial growth, broth dilution", "test system": "ATCC25922", "measurement": "IC50", "result": "165 µg/mL"}
{"Compound": "Cc1nn(-c2nc3ccc(Br)cc3s2)c2c1C(=O)c1ccccc1-2", "tested on": "Staphylococcus aureus", "test": "microbial growth, well diffusion", "test system": "NCIM5021", "conditions": "250 µg/mL", "measurement": "inhibition zone", "result": "11 mm"}
{"Compound": "Cc1cnc(Nc2ccc(N3CCN(C)CC3)cc2)nc1Nc1cccc(S(=O)(=O)NC(C)(C)C)c1", "tested on": "Staphylococcus aureus", "test": "microbial growth", "test system": "NCTC8325", "measurement": "MIC", "result": "> 30 µM"}
{"Compound": "c1cc(Nc2nccc(NC3CCCCC3)n2)cc(N2CCOCC2)c1", "tested on": "MV4-11", "test": "cell growth or viability, ATP luminescence", "conditions": "72 h", "measurement": "pEC50", "result": 6.43}
{"Compound": "COc1ccc(-c2ccc3c(N4CCOC[C@@H]4C)nc(N4CCOC[C@@H]4C)nc3n2)cc1CO", "tested on": "Staphylococcus aureus", "test": "microbial growth", "test system": "NCTC8325", "measurement": "MIC", "result": "> 30 µM"}
{"Compound": "Cc1ccc(C(C)C)cc1OS(=O)(=O)c1cccs1", "tested on": "Escherichia coli", "test": "microbial growth, broth dilution", "test system": "ATCC25922", "measurement": "IC50", "result": "149 µg/mL"}
{"Compound": "Cc1cccc(C)c1NC(=O)Nc1ccc(Cl)c(C(F)(F)F)c1", "tested on": "Staphylococcus aureus", "test": "microbial growth", "test system": "NCTC8325", "conditions": "24 h", "measurement": "MIC", "result": "> 100 µM"}
{"Compound": "Cc1nn(-c2nc3ccc(Cl)cc3s2)c2c1C(=O)c1ccccc1-2", "tested on": "Staphylococcus aureus", "test": "microbial growth, well diffusion", "test system": "NCIM5021", "conditions": "500 µg/mL", "measurement": "inhibition zone", "result": "10 mm"}
{"Compound": "COC(=O)c1cccc(Nc2nccc(NC3CCCCC3)n2)c1", "tested on": "MV4-11", "test": "cell growth or viability, ATP luminescence", "conditions": "72 h", "measurement": "pEC50", "result": 5.28}
{"Compound": "CC[C@H](Nc1ncnc2nc[nH]c12)c1nc2cccc(F)c2c(=O)n1-c1ccccc1", "tested on": "Staphylococcus aureus", "test": "microbial growth", "test system": "NCTC8325", "measurement": "MIC", "result": "> 30 µM"}
